Experimental data: PMC5617735 (Journal of the American Chemical Society, 2017)
Converted amounts (≈) assume the structure as drawn. Non-standard residues stand in square brackets, D forms with d. Residues, ends and D or L forms follow the SMILES beside them. ξ: configuration not given here. *: point of attachment. ξI = CCC(C)C(N)C(=O)O; Butyryl = CCCC(=O)*

Columns and labels:
[1] = tested on: Bacillus subtilis 168; experiment: Antibacterial assay; format: cell-based; settings: read-out: IC50, Bacillus subtilis 168
[2] = tested on: Staphylococcus aureus Newman; experiment: Antibacterial assay; format: cell-based; settings: read-out: IC50, Staphylococcus aureus Newman
[3] = tested on: Saccharomyces pombe; experiment: Antifungal assay; format: cell-based; settings: read-out: IC50, Saccharomyces pombe
[4] = tested on: Pseudomonas aeruginosa PAO1; experiment: Antibacterial assay; format: cell-based; settings: read-out: IC50, Pseudomonas aeruginosa PAO1
[5] = tested on: Enterococcus faecalis OG1RF; experiment: Antibacterial assay; format: cell-based; settings: read-out: IC50, Enterococcus faecalis OG1RF
[6] = tested on: E. coli K12; experiment: Antibacterial assay; format: cell-based; settings: read-out: IC50, E. coli K12
[7] = tested on: Saccharomyces cerevisiae; experiment: Antifungal assay; format: cell-based; settings: read-out: IC50, Saccharomyces cerevisiae
[8] = tested on: strains tested; experiment: Antibacterial and antifungal assays; format: cell-based
[9] = tested on: ΔsurR S. albus secondary metabolite production; experiment: HPLC-Qtof-MS of sur metabolite production in ΔsurR strain treated with elicitor; format: cell-based, Streptomyces albus J1074; settings: for increase in the production of surugamide I: HPLC-Qtof-MS; for upregulation of acyl-surugamide A / upregulation of albucyclone A: estimate based on lower limit of detection
[10] = tested on: recA and lexA; experiment: RT-qPCR of SOS response genes recA and lexA; format: cell-based, Streptomyces albus J1074; settings: S. albus
[11] = tested on: surR; experiment: RT-qPCR of surR expression upon elicitor exposure; format: cell-based, Streptomyces albus J1074; settings: wt S. albus, vs DMSO control
[12] = tested on: sur cluster (surA and surC transcripts); experiment: RT-qPCR of sur cluster expression; format: cell-based, Streptomyces albus J1074; settings: for upregulation of surC: at optimal elicitor concentration (~23 μM etoposide, ~30 μM ivermectin), vs DMSO; for elicitor concentration yielding optimal upregulation of sur: dose-response; for elicitor concentration yielding optimal upregulation of sur / induction of surA and surC: RT-qPCR; for induction of surA and surC: wt S. albus, vs DMSO control
Method in brief: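 Wild-type S. albus J1074 cultures were exposed to the test compound, with DMSO as the negative control. surA and surC mRNA were measured by RT-qPCR and expressed as fold-change versus the DMSO control. For the dose-response, concentrations were multiples of a base level: 1x equals 5.7 μM or 7.6 μM final, depending on the elicitor.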

[13] = tested on: S. albus; experiment: Growth inhibition of S. albus by elicitors; format: cell-based, Streptomyces albus J1074
[14] = molecular target: cathepsin B (Homo sapiens, UniProt P07858); experiment: Cathepsin B inhibition assay; format: biochemical; settings: read-out: Half-maximal inhibitory concentration (IC50), Cathepsin B Inhibition

| Molecule | IC50 [1] [µM] | IC50 [2] [µM] | IC50 [3] [µM] | IC50 [4] [µM] | IC50 [5] [µM] | IC50 [6] [µM] | IC50 [7] [µM] | IC50 [14] [µM] | also measured |
| --- | --- | --- | --- | --- | --- | --- | --- | --- | --- |
| albuquinone A [compound 22] | > 100 | > 100 | > 100 | > 100 | > 100 | > 100 | > 100 |  | antibiotic activity against the strains tested [8]: did not reveal significant antibiotic activity |
| ivermectin |  |  |  |  |  |  |  |  | increase in the production of surugamide I [9]: > 35 fold; upregulation of acyl-surugamide A [9]: > 40 fold; upregulation of albucyclone A [9]: > 50 fold; induction of recA and lexA [10]: no changes; down-regulation of surR expression [11]: 2–2.5 fold; upregulation of surC [12]: 4.5 fold; elicitor concentration yielding optimal upregulation of sur [12]: ~ 30 μM; induction of surA and surC [12]: 3 fold; inhibition of S. albus growth ([13]; at the concentrations employed): did not inhibit S. albus growth |
| CCCC(=O)NCCCC[C@@H]1NC(=O)C(C(C)CC)NC(=O)C(C(C)CC)NC(=O)[C@@H](C)NC(=O)C(C(C)CC)NC(=O)[C@@H](CC(C)C)NC(=O)[C@@H](Cc2ccccc2)NC(=O)[C@H]([C@@H](C)CC)NC1=O (stereo partly drawn) [compound 15, acyl-surugamide A] (cyclo(I[dF][dL][ξI][dA][ξI][ξI]K(Butyryl))) | 21.7 | 27.4 | 32.5 | > 100 | > 100 | > 100 | 3.5 | 43.3 |  |
| CC[C@@H](C)[C@H]1NC(=O)[C@H](C(C)C)NC(=O)[C@@H](C)NC(=O)[C@H](C(C)C)NC(=O)[C@@H](CC(C)C)NC(=O)[C@@H](Cc2ccccc2)NC(=O)[C@H](C(C)C)NC(=O)[C@H](CCCCN)NC1=O [compound 12, surugamide H] (cyclo(KV[dF][dL]V[dA]V[dI])) |  |  |  |  |  |  |  | 12.4 |  |
| surugamide J [compound 14] | > 100 | > 100 | > 100 | > 100 | > 100 | > 100 | > 100 | > 100 |  |
| albucyclone F [compound 21] | > 100 | > 100 | > 100 | > 100 | > 100 | > 100 | > 100 | > 100 |  |
| CC[C@@H](C)[C@H]1NC(=O)[C@H](C(C)C)NC(=O)[C@@H](C)NC(=O)[C@H](C(C)C)NC(=O)[C@@H](CC(C)C)NC(=O)[C@@H](Cc2ccccc2)NC(=O)[C@H]([C@@H](C)CC)NC(=O)[C@H](CCCCN)NC1=O [compound 11, surugamide G] (cyclo(I[dF][dL]V[dA]V[dI]K)) | > 100 | > 100 | > 100 | > 100 | > 100 | > 100 | > 100 | > 100 |  |
| CC(C)[C@@]1(NC(=O)[C@@H]2C[C@@H]3c4cccc5[nH]cc(c45)C[C@H]3N(C)C2)O[C@@]2(O)[C@@H]3CCCN3C(=O)[C@H](Cc3ccccc3)N2C1=O [dihydroergocristine] |  |  |  |  |  |  |  |  | induction of surA and surC [12]: 3 fold |
| surugamide I [compound 13] |  |  |  |  |  |  |  | 9 |  |
| albucyclone A [compound 16] |  |  |  |  |  |  |  | > 100 |  |
| COc1cc([C@@H]2c3cc4c(cc3[C@@H](O[C@@H]3O[C@@H]5CO[C@@H](C)O[C@H]5[C@H](O)[C@H]3O)[C@H]3COC(=O)[C@H]23)OCO4)cc(OC)c1O [etoposide] |  |  |  |  |  |  |  |  | increase in the production of surugamide I [9]: > 35 fold; upregulation of acyl-surugamide A [9]: > 40 fold; upregulation of albucyclone A [9]: > 50 fold; down-regulation of surR expression [11]: 2–2.5 fold; upregulation of surC [12]: ~ 10 fold; elicitor concentration yielding optimal upregulation of sur [12]: ~ 23 μM; induction of surA and surC [12]: 3 fold; IC50 ([13]; Streptomyces albus, read-out: half-maximal inhibitory concentration (IC50) on S. albus): 10 µg/mL (≈ 17 µM) |
